# Bioassay records: PubChem, several laboratories
# SENP1 inh – SENP1 (human) catalytic domain inhibition; inhibition, % at 10 µM; recombinant SENP1 catalytic domain, CyPet-SUMO1-YPet FRET cleavage; 360,000 tested, 0.21% active; AID 624204; Q9P0U3;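 active means inhibition at least 30% at 10 µM, raw YFP signal under a set limit, fluorescence ratio 0.5 to 1.5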;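 further: 0% = enzyme with DMSO and 100% = no enzyme wells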
#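 Test system: hSENP1 catalytic domain, recombinant; Amount: 20 pM final SENP1 enzyme; Medium: Tris pH 8 buffer plus EDTA, NaCl, BME, BSA, NP40, catalase; Schedule: 50 min enzyme reaction, room temperature, light-protected; Technique: FRET fluorescence in CFP and YFP emission channels; Controls: no-enzyme wells low, DMSO-plus-enzyme wells high control.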
# MT1-MMP act inh – inhibitors of human MT1-MMP activation; P50281; HT1080 RFP-PRO-GFP cells, GFP/RFP ratio fluorescence, overnight; percent of plate control window, DMSO zero; GFP/RFP ratio change, % at 20 µM; 360,000 tested, 0.061% active;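 active means GFP/RFP ratio change of at least 30% with cell ATP level not reduced by more than half and red fluorescence within 50% of control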
#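 Assay system – RFP-PRO-GFP reporter HT1080 cells · Compound dosing – single dose of 20 µM compound, 1% DMSO final · Incubation – overnight compound exposure at 37 °C · Measure – GFP/RFP fluorescence ratio · Benchmarks – DMSO wells and RFP-L50D-GFP cells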
# beta cell repl – induces beta-cell replication in MIN6 cells. MIN6 cells proliferation, ATPlite luminescence, 48 h; cells starved in 0.2% serum; 100% = growth in 10% serum. 330,000 tested, 0.29% active. AID 2380. proliferation, % at 10 µM;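 active means compounds whose signal lies at least 3.5 SD above the mean of all wells on their plate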;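 further: 0% = DMSO-treated cells in low-serum medium and 100% = 10% serum control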
# CendR NRP1 mod – modulators of CendR peptide binding to human neuropilin-1; O14786; FAM-RPARPAR peptide binding to NRP-1, fluorescence polarization; inhibition, % at 25 µM; 360,000 tested, 0.85% active;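 active means inhibition or corrected inhibition above about 18%, plus a signal ratio from 0.5 to 1.5, limit read from the data, passing the limit was not always enough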
# Target sequence (O14786 whole entry, looked up): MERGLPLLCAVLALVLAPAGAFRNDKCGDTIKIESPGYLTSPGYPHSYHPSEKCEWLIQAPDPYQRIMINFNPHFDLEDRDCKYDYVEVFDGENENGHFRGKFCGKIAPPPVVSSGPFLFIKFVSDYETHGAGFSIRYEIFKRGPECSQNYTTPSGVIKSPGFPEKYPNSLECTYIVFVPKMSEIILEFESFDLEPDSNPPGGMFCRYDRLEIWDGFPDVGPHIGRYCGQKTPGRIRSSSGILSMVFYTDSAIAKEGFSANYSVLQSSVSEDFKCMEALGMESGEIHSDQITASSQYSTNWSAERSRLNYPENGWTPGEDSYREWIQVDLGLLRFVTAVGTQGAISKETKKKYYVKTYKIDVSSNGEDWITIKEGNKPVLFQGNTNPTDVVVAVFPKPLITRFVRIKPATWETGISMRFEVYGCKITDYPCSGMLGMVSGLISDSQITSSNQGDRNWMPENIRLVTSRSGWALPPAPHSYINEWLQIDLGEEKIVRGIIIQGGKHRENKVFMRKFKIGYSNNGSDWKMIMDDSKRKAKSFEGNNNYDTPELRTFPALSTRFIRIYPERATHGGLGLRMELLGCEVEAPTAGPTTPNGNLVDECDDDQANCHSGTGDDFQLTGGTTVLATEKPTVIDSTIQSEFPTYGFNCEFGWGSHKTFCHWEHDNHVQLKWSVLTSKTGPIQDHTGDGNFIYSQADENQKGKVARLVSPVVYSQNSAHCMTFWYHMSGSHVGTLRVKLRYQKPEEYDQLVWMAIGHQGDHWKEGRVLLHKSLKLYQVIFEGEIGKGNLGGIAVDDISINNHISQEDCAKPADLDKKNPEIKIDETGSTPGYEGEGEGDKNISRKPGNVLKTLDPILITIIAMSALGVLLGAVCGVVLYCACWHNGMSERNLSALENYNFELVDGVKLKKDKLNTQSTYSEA
# DAGLB inh – blocks human DAGLB lipase activity; 340,000 tested, 0.059% active; inhibition, % at 5.17 µM; HEK293T DAGLB membrane lysate, EnzChek fluorogenic substrate; AID 504411; in the data active means inhibition above about 34%;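 further: 0% = enzyme with vehicle and 100% = wells lacking enzyme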
# Myeloid diff 2 – promotes myeloid progenitor differentiation; ER-HoxA9 myeloid progenitors, lysozyme-GFP differentiation, flow cytometry; calls only at 10 µM; 360,000 tested, 1% active; AID 624256;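 active means normalized GFP-positive differentiation at or above the plate's own cutoff, the solvent-only control mean plus 3 SD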;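 further: cells exposed to compound for four days before flow analysis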
# Starred values were filed as active, the others as inactive; i = inactive; ? = inconclusive; nt = no result given; + = active, no number. An excerpt weighted towards active compounds, which were near 2.4% of everything screened.
SMILES,SENP1 inh,MT1-MMP act inh,beta cell repl,CendR NRP1 mod,DAGLB inh,Myeloid diff 2
O=C(Nc1ccc2c3c(cccc13)CC2)c1ccco1,17,-10,-1,-32,-2,+
Cc1ccc(-c2cc(=O)c3cc(C)ccc3[nH]2)cc1,0,5,-6,30*,1,i
Cc1cccc(C)c1NC(=O)C1(C)CN(S(C)(=O)=O)CC(=O)N1CCCn1ccnc1 (stereo unspecified),2,-4,nt,1,nt,i
COc1ccc(/C=N/OCC(=O)NCC(C)C)c(OC)c1,3,3,-3,-15,0,i
C[C@@H]1CN([C@@H](C)CO)C(=O)CCCn2cc(nn2)CO[C@H]1CN(C)S(=O)(=O)c1ccc(C#N)cc1,-1,1,nt,4,-1,i
O=C(CNC(=O)c1ccco1)Nc1ccc(N2CCCCCC2)cc1,0,3,6,7,3,i
COc1cccc(C2c3cc4c(cc3OC(N3CCOCC3)C2C)OCO4)c1O (stereo unspecified),-10,-4,nt,13,0,+
CCCNC(=O)C(Cc1ccc(I)cc1)NC(=O)c1ccc(C#N)cc1 (stereo unspecified),-2,-2,-2,4,1,i
CCOC(=O)CN(C(=O)CSc1nnc(-c2ccc(OC)c(OC)c2)o1)c1ccccc1,2,0,1,31*,0,i
COc1cc(-c2nnc(SCC(=O)N(Cc3ccccc3)C(C)(C)C)o2)cc(OC)c1OC,5,-1,-3,0,-7,+
C=CCSc1nnc(N2C(=O)C(O)=C(C(=O)c3ccco3)C2c2ccccc2F)s1 (stereo unspecified),-1,-27,1,-8,7,+
O=C(NN1C(=O)/C(=C/c2cc([N+](=O)[O-])ccc2O)SC1=S)c1ccccc1O,nt,nt,-5,nt,nt,nt
COc1ccccc1NC(=S)N(Cc1ccco1)Cc1cc2cc(C)c(C)cc2[nH]c1=O,-5,-10,-4,-7,3,?
CC1CN(CC(=O)Nc2nc(-c3ccc(Cl)cc3)cs2)CC(C)O1 (stereo unspecified),1,6,nt,-7,-6,+
FC(F)(F)C1CC(c2cccs2)Nc2ncnn21 (stereo unspecified),-1,0,0,30*,2,i
FC(F)(F)c1ccc(NC(=S)NC2CCCCC2)cc1,0,-5,-6,6,-9,+
Cc1ccc(/C=N/N2C(=O)c3ccccc3NC2c2ccc(C)cc2)cc1 (stereo unspecified),-6,0,0,-19,-4,+
COc1cc(/C=C/C(=O)OCC(=O)NCC(=O)Nc2cccc(C)c2C)ccc1OC(F)F,0,-1,2,-2,-2,i
Cc1nc(-c2coc3c(CN(C)C)c(O)ccc3c2=O)cs1,-2,4,-2,2,0,i
CC1CCc2sc(C(=O)NNS(=O)(=O)c3ccc(F)c(F)c3F)cc2C1 (stereo unspecified),0,-3,-3,10,3,i
O=C1COc2ccc(C(=O)COC(=O)c3ccc(F)cc3Cl)cc2N1,3,-1,-1,5,0,i
CC(=O)NC(c1ccccc1)c1cc(Cl)c2cccnc2c1O (stereo unspecified),0,0,-4,-1,7,?
O=C(Nc1ccccc1CC[N+](=O)[O-])N1CCN(c2ccccc2)CC1,2,-5,-3,1,0,i
Cc1ccc(NC(=O)c2oc3ccccc3c2NC(=O)c2ccc3c(c2)OCO3)cc1,1,9,-5,10,1,+
COc1ccc(CC(=O)Nc2c(C(=O)N3CCN(c4ccccc4)CC3)oc3ccccc23)cc1OC,-4,-3,-5,0,5,i
C[C@@H]1CN([C@@H](C)CO)C(=O)Cc2cc(NS(=O)(=O)c3ccccc3)ccc2O[C@H]1CN(C)S(C)(=O)=O,1,2,6,21*,1,i
COc1ccc(OC)c(S(=O)(=O)ON2C(=O)c3ccccc3C2=O)c1,1,1,-3,-14,-3,+
COc1cc(OC)c(OC)cc1/C=C/C(=O)c1ccc(NS(=O)(=O)c2ccc(C)cc2)cc1,-28,-64,-4,-155,-2,+
